For assay [1], the target named is Tyrosine-protein kinase Lck (Homo sapiens) (UniProt P06239). In words: Inhibition of LCK at 1 uM in presence of 10 uM ATP by Select Screen kinase assay relative to untreated control. The method in brief:
(§1)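 Single-concentration profiling at 1 μM against a panel of 220 purified kinases, run as an outsourced SelectScreen kinase profiling service. Activity is expressed as percent inhibition.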

The target in assay [2] is T1, Mitogen-activated protein kinase 13 (Homo sapiens) (UniProt O15264).
T1 sequence (whole entry): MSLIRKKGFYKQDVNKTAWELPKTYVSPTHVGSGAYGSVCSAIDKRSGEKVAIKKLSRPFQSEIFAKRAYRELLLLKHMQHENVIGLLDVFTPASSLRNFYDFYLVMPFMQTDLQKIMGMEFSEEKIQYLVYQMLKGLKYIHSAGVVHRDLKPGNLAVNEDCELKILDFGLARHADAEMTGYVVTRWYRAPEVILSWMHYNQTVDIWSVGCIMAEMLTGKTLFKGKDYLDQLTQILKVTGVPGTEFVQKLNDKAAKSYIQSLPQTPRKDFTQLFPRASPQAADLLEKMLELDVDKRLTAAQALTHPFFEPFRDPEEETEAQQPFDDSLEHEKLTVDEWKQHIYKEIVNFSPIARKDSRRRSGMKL
In words: Inhibition of MAPK13 at 1 uM in presence of 10 uM ATP by Select Screen kinase assay relative to untreated control. In outline:
as §1

The target in assay [3] is T2, Protein kinase C iota type (Homo sapiens) (UniProt P41743).
T2 sequence (whole entry): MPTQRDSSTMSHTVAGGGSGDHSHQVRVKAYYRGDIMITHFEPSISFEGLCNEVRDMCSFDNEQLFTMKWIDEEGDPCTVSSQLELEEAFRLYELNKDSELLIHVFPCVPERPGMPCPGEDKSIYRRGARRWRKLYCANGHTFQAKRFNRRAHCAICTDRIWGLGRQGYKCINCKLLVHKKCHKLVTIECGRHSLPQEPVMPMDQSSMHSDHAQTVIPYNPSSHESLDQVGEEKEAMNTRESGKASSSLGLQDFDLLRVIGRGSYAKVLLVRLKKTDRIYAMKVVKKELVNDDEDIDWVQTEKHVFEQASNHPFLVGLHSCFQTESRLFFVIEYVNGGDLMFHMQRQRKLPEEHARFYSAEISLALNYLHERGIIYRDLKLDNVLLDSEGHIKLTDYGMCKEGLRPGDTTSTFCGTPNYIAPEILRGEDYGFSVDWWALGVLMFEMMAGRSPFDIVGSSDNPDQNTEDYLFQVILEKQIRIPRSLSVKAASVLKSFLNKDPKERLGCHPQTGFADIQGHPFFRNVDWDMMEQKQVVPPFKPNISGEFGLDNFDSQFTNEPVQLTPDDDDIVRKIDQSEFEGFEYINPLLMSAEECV
Description: Inhibition of PRKCI at 1 uM in presence of 10 uM ATP by Select Screen kinase assay relative to untreated control. In outline: (§2)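 Commercial SelectScreen profiling panel of 220 purified kinases. Each kinase was tested at a single inhibitor concentration of 1 μM, and activity was expressed as percent inhibition.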

For assay [4], the system named is Fibroblast growth factor receptor 3 (Homo sapiens), P22607 [K650E]. In words: Inhibition of FGFR3 K650E mutant at 1 uM in presence of 10 uM ATP by Select Screen kinase assay relative to untreated control. The method in brief:
as §1

The target of assay [5] is Protein kinase C beta type (Homo sapiens) (UniProt P05771). In words: Inhibition of PRKCB2 at 1 uM in presence of 10 uM ATP by Select Screen kinase assay relative to untreated control. The method in brief: as §2
Assay [6] concerns the target Tyrosine-protein kinase Fgr (Homo sapiens) (UniProt P09769). In words: Inhibition of FGR at 1 uM in presence of 10 uM ATP by Select Screen kinase assay relative to untreated control. The method in brief: as §1
Assay [7] deals with T3, Phosphorylase b kinase gamma catalytic chain, liver/testis isoform (Homo sapiens) (UniProt P15735).
T3 sequence (whole entry): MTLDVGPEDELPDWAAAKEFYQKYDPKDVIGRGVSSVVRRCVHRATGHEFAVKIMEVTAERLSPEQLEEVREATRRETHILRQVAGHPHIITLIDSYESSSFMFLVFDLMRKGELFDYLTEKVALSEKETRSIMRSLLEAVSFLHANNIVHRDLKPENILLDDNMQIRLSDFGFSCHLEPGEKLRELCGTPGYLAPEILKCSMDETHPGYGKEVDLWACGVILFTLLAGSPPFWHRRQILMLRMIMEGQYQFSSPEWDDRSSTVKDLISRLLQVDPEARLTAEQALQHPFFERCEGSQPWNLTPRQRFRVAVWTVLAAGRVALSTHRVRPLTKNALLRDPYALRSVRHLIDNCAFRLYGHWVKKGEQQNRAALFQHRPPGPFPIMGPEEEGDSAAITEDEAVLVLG
Description: Inhibition of PHKG2 at 1 uM in presence of 10 uM ATP by Select Screen kinase assay relative to untreated control. The method in brief:
as §2

The target of assay [8] is ALK tyrosine kinase receptor (Homo sapiens) (UniProt Q9UM73). In words: Inhibition of ALK at 1 uM in presence of 10 uM ATP by Select Screen kinase assay relative to untreated control. In outline:
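Single-point screen at 1 μM against a panel of 220 purified kinases, run by Invitrogen staff as a SelectScreen profiling service. Read-out is percent inhibition of kinase activity.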

Sequence of ALK tyrosine kinase receptor (Homo sapiens) (Q9UM73 19-1620 limits assumed): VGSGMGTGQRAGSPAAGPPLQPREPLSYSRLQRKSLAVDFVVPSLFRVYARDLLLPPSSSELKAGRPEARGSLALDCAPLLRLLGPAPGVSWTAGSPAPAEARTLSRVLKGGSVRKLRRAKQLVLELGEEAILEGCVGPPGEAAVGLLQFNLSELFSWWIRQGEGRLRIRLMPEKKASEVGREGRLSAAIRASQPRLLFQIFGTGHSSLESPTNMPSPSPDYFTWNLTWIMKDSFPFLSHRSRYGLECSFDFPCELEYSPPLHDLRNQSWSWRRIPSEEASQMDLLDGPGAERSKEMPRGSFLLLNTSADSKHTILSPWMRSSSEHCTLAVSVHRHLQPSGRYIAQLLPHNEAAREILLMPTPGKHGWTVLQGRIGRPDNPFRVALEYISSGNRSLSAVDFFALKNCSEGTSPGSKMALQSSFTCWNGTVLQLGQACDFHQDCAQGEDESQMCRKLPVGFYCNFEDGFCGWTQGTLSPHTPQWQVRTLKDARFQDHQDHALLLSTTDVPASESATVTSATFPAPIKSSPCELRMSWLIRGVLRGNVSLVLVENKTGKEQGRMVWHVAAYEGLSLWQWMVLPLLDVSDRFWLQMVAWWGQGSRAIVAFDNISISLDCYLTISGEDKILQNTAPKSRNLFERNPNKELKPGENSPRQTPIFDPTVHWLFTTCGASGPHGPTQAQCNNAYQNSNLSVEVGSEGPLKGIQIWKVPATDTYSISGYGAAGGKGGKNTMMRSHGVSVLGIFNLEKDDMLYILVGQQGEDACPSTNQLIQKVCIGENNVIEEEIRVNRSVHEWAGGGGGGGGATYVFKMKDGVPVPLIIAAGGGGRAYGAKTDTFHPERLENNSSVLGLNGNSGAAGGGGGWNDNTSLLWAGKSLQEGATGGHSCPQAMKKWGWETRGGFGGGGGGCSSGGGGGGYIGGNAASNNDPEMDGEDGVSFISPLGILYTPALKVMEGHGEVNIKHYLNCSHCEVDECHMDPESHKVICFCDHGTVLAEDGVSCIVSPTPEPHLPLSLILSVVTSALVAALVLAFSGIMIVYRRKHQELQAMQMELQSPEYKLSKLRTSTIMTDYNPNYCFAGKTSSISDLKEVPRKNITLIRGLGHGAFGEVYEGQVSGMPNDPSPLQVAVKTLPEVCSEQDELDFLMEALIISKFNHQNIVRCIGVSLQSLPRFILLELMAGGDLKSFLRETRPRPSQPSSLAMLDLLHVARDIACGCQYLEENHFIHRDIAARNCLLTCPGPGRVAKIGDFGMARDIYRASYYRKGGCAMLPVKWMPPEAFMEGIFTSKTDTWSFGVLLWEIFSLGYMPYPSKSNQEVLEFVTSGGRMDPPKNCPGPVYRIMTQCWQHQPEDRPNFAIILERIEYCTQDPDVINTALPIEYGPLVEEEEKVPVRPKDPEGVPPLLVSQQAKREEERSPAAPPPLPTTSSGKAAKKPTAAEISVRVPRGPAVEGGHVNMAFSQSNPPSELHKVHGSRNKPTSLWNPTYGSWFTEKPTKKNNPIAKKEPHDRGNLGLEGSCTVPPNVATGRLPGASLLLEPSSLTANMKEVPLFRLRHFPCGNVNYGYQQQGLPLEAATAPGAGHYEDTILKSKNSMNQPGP
Sequence of Fibroblast growth factor receptor 3 (Homo sapiens), P22607 [K650E] (P22607 whole entry K650E): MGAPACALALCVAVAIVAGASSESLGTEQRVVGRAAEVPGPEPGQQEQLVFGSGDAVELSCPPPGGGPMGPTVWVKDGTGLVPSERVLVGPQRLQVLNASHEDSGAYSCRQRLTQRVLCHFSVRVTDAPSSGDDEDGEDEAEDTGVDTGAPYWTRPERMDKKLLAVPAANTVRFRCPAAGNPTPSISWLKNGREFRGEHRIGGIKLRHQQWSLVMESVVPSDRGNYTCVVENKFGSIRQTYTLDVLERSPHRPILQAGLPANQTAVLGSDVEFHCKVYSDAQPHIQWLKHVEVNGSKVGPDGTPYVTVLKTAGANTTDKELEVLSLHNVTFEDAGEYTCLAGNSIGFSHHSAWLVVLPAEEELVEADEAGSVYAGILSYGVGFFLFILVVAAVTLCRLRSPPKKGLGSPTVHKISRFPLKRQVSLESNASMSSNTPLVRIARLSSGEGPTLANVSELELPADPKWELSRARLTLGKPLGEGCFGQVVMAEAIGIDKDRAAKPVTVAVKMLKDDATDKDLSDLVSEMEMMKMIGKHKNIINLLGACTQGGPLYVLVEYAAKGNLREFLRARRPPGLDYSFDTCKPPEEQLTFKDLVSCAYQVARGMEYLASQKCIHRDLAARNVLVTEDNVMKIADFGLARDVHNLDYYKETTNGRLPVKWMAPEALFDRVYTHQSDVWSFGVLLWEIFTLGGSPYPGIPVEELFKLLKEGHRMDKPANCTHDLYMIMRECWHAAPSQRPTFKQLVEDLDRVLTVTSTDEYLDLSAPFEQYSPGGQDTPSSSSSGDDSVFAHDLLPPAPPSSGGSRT
Sequence of Tyrosine-protein kinase Lck (Homo sapiens) (P06239 2-509 limits assumed): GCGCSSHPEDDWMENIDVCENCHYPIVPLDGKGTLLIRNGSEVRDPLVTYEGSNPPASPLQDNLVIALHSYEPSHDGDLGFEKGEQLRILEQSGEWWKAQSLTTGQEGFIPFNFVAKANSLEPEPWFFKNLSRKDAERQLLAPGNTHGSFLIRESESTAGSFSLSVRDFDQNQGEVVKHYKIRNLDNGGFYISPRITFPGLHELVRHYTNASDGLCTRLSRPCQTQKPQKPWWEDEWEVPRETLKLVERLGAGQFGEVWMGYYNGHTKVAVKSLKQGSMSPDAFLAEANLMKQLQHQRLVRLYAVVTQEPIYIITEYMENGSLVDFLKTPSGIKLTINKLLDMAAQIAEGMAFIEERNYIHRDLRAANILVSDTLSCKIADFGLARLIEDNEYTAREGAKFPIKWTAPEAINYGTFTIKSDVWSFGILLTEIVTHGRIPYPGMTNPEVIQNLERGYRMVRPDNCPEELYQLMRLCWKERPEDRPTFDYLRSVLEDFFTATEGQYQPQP
Sequence of Protein kinase C beta type (Homo sapiens) (P05771 2-671 limits assumed): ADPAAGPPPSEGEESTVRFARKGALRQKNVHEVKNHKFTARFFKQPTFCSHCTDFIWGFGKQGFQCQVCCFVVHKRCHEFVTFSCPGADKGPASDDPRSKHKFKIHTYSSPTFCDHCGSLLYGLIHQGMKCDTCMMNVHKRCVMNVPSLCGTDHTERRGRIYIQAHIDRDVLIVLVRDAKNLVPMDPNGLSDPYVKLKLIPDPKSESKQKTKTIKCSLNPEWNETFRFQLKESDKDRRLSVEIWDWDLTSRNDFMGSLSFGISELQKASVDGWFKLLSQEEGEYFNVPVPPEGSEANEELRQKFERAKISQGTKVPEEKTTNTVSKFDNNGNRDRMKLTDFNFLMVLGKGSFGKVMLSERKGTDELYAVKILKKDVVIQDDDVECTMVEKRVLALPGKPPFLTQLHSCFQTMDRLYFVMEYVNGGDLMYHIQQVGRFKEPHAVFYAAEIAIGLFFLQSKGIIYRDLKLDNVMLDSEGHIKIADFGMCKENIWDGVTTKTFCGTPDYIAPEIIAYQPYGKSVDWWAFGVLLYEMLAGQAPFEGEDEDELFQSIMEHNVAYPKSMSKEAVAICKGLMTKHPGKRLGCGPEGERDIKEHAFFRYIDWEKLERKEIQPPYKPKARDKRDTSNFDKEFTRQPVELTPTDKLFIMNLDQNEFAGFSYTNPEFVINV
Sequence of Tyrosine-protein kinase Fgr (Homo sapiens) (P09769 2-529 limits assumed): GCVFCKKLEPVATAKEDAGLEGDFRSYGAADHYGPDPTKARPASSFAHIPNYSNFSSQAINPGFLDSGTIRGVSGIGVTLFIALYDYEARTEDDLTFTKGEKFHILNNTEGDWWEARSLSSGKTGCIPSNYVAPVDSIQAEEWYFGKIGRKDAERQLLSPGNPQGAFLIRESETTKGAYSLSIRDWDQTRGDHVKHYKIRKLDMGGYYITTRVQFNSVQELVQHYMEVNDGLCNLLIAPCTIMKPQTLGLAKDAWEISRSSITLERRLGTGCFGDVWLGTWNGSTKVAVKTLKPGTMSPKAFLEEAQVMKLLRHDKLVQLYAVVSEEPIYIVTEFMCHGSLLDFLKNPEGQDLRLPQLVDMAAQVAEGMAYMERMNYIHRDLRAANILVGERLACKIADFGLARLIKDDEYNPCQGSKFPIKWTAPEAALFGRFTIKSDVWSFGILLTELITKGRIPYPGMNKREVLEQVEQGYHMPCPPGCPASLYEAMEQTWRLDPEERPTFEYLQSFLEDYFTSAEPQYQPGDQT

Regarding `O=C(NCCCNc1nc(Nc2cccc(NC(=O)N3CCCC3)c2)ncc1I)c1cccs1`, the inhibition (in general, the change of the read-out against control, counted positive when it falls) in assay [1] was determined as 30%; in assay [2] it was 27%; in assay [3] it was 21%; in assay [4], 38%; in assay [5], 35%; in assay [6] it was 29%. Moreover, the inhibition in assay [7] came out at 28%; in assay [8], 9%.
For `COc1ccccc1N1CCN(c2ncnc3[nH]nc(Br)c23)CC1`, the inhibition was 16% in assay [1]; 12% in assay [2]; 13% in assay [3]; 12% in assay [4]; 32% in assay [5]; 8% in assay [6]. Also, the inhibition in assay [7] was determined as 4%; in assay [8] it was 10%.
For `Cc1n[nH]c2ccc(-c3cncc(OC[C@@H](N)Cc4c[nH]c5ccccc45)c3)cc12`, the inhibition worked out at 14% in assay [1]; 36% in assay [2]; 10% in assay [3]; 8% in assay [4]; 68% in assay [5]; 36% in assay [6]. Besides, the results for the inhibition in assay [7] and in assay [8] were 11% and 17%, respectively.

Values taken from ChEMBL document CHEMBL1250448, “Inhibitor hijacking of Akt activation” (Nat Chem Biol, 2009).
